# Results reported in ChEMBL document CHEMBL1151448, “Comparative antianaerobic activities of doripenem determined by MIC and time-kill analysis” (2008).
# Active and inactive are the calls of the source. No cut-off for these calls is given here.
# Tests used:
# [1] = tested on: Bacteroides thetaiotaomicron; test: Antimicrobial activity against beta lactamase-positive Bacteroides thetaiotaomicron isolated from intra-abdominal infection and pelvic inflammatory disease patients after 48 hrs by agar dilution method; assay type: functional
# Summary of the method: (§1)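 CLSI agar dilution on brucella blood agar supplemented with laked sheep blood, hemin and vitamin K. Inocula of about 1 × 10^5 CFU/spot were applied by Steers replicator, and plates were incubated 48 h at 35°C in an anaerobic glove box. MIC was the concentration giving marked growth reduction versus the anaerobic control plate. QC strains were included each run, and β-lactamase was detected by Cefinase disk.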
# Prevotella intermedia = test: Antimicrobial activity against beta lactamase-positive Prevotella intermedia isolated from intra-abdominal infection and pelvic inflammatory disease patients after 48 hrs by time kill analysis; assay type: functional
# Summary of the method: (§2)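 The MIC was read by inspecting macrodilution time-kill tubes. Vials held prereduced brucella broth with 5% laked horse blood cells, hemin 5 μg/ml and vitamin K1 1 μg/ml. Final inoculum was 10^6–10^7 CFU/ml, prepared inside the anaerobe chamber. Vials were incubated 48 h at 35°C in a shaking water bath.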
# Finegoldia magna = test: Antimicrobial activity against beta lactamase-positive Finegoldia magna isolated from intra-abdominal infection and pelvic inflammatory disease patients after 48 hrs by time kill analysis; assay type: functional; summary of the method: as §2
# Fusobacterium nucleatum [2] = test: Antimicrobial activity against beta lactamase-positive Fusobacterium nucleatum isolated from intra-abdominal infection and pelvic inflammatory disease patients after 48 hrs by time kill analysis; assay type: functional; summary of the method: as §2
# Clostridium perfringens [3] = test: Antimicrobial activity against Clostridium perfringens isolated from intra-abdominal infection and pelvic inflammatory disease patients after 48 hrs by time kill analysis; assay type: functional
# Summary of the method: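 Macrodilution in prereduced brucella broth with 5% laked horse blood cells, 5 μg/ml hemin and 1 μg/ml vitamin K1. Final inoculum 10^6 to 10^7 CFU/ml, prepared inside the anaerobe chamber. Vials incubated 48 h at 35°C in a shaking water bath. MIC read by inspecting the time-kill tubes, alongside an antibiotic-free growth control.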
# Bacteroides fragilis [4] = test: Bactericidal activity against beta lactamase-positive Bacteroides fragilis isolated from intra-abdominal infection and pelvic inflammatory disease patients assessed as bacterial killing at 2 times MIC after 48 hrs by time kill analysis; assay type: functional
# Summary of the method: (§3)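 Macrodilution time-kill in prereduced brucella broth with 5% laked horse blood, hemin 5 μg/ml and vitamin K1 1 μg/ml, at final inoculum 10^6–10^7 CFU/ml. […] Viable counts were taken at 6, 12, 24 and 48 h on plates incubated 48 h anaerobically. 99.9% kill was taken as bactericidal.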
# [5] = tested on: Bacteroides thetaiotaomicron; test: Bactericidal activity against beta lactamase-positive Bacteroides thetaiotaomicron isolated from intra-abdominal infection and pelvic inflammatory disease patients assessed as bacterial killing at 2 times MIC after 48 hrs by time kill analysis; assay type: functional; summary of the method: as §3
# Prevotella disiens = test: Antimicrobial activity against beta lactamase-positive Prevotella disiens isolated from intra-abdominal infection and pelvic inflammatory disease patients after 48 hrs by agar dilution method; assay type: functional; summary of the method: as §1
# Prevotella denticola = test: Antimicrobial activity against beta lactamase-positive Prevotella denticola isolated from intra-abdominal infection and pelvic inflammatory disease patients after 48 hrs by agar dilution method; assay type: functional; summary of the method: as §1
# Prevotella buccae = test: Antimicrobial activity against beta lactamase-positive Prevotella buccae isolated from intra-abdominal infection and pelvic inflammatory disease patients after 48 hrs by agar dilution method; assay type: functional; conditions: Segatella buccae; summary of the method: as §1
# Porphyromonas levii = test: Antimicrobial activity against Porphyromonas levii isolated from intra-abdominal infection and pelvic inflammatory disease patients after 48 hrs by agar dilution method; assay type: functional; summary of the method: as §1
# Fusobacterium varium = test: Antimicrobial activity against Fusobacterium varium isolated from intra-abdominal infection and pelvic inflammatory disease patients after 48 hrs by agar dilution method; assay type: functional; summary of the method: as §1
# Parvimonas micra = test: Antimicrobial activity against Micromonas micros isolated from intra-abdominal infection and pelvic inflammatory disease patients after 48 hrs by agar dilution method; assay type: functional; summary of the method: as §1
# [6] = tested on: Peptostreptococcus anaerobius; test: Antimicrobial activity against Peptostreptococcus anaerobius isolated from intra-abdominal infection and pelvic inflammatory disease patients after 48 hrs by agar dilution method; assay type: functional; summary of the method: as §1
# Anaerococcus prevotii = test: Antimicrobial activity against Anaerococcus prevotii isolated from intra-abdominal infection and pelvic inflammatory disease patients after 48 hrs by agar dilution method; assay type: functional; summary of the method: as §1
# [7] = tested on: Peptoniphilus asaccharolyticus; test: Antimicrobial activity against Peptoniphilus asaccharolyticus isolated from intra-abdominal infection and pelvic inflammatory disease patients after 48 hrs by agar dilution method; assay type: functional; summary of the method: as §1
# Clostridium perfringens [8] = test: Antimicrobial activity against Clostridium perfringens isolated from intra-abdominal infection and pelvic inflammatory disease patients after 48 hrs by agar dilution method; assay type: functional
# Summary of the method: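 CLSI agar dilution on brucella blood agar supplemented with laked sheep blood, hemin and vitamin K. Inoculum about 1 × 10^5 CFU/spot, applied by Steers replicator. Plates incubated 48 h at 35°C in an anaerobic glove box. MIC is the concentration giving marked growth reduction versus the anaerobic control plate. Standard QC strains included in each run.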
# Clostridioides difficile [9] = test: Antimicrobial activity against Clostridium difficile isolated from intra-abdominal infection and pelvic inflammatory disease patients after 48 hrs by agar dilution method; assay type: functional; summary of the method: as §1
# [10] = tested on: Paraclostridium bifermentans; test: Antimicrobial activity against Clostridium bifermentans isolated from intra-abdominal infection and pelvic inflammatory disease patients after 48 hrs by agar dilution method; assay type: functional; summary of the method: as §1
# Clostridium perfringens [11] = test: Bactericidal activity against Clostridium perfringens isolated from intra-abdominal infection and pelvic inflammatory disease patients assessed as bacterial killing at 2 times MIC after 48 hrs by time kill analysis; assay type: functional
# Summary of the method: (§4)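 Time-kill in prereduced brucella broth with 5% laked horse blood cells, hemin and vitamin K1. […] Viable counts taken at 6, 12, 24 and 48 h, plates incubated 48 h anaerobically. Kill scored as 90%, 99% or 99.9%; 99.9% defines bactericidal.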
# Clostridioides difficile [12] = test: Bactericidal activity against Clostridium difficile isolated from intra-abdominal infection and pelvic inflammatory disease patients assessed as 99.9% bacterial killing at 2 times MIC after 48 hrs by time kill analysis; assay type: functional, organism-based; summary of the method: as §3
# Bacteroides fragilis [13] = test: Bactericidal activity against beta lactamase-positive Bacteroides fragilis isolated from intra-abdominal infection and pelvic inflammatory disease patients assessed as bacterial killing at MIC after 24 hrs by time kill analysis; assay type: functional; summary of the method: as §3
# [14] = tested on: Bacteroides thetaiotaomicron; test: Bactericidal activity against beta lactamase-positive Bacteroides thetaiotaomicron isolated from intra-abdominal infection and pelvic inflammatory disease patients assessed as bacterial killing at MIC after 24 hrs by time kill analysis; assay type: functional; summary of the method: as §3
# Fusobacterium nucleatum [15] = test: Bactericidal activity against beta lactamase-positive Fusobacterium nucleatum isolated from intra-abdominal infection and pelvic inflammatory disease patients assessed as bacterial killing at MIC after 24 hrs by time kill analysis; assay type: functional
# Summary of the method: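 Anaerobic macrodilution time-kill. Inoculum from brucella blood plates, prepared and diluted in prereduced brucella broth inside the anaerobe chamber. Final 10^6 to 10^7 CFU/ml in prereduced brucella broth with 5% laked horse blood cells, 5 μg/ml hemin and 1 μg/ml vitamin K1. […] Shaken at 35°C for 48 h. Viable counts taken at 6, 12, 24 and 48 h. 99.9% kill taken as bactericidal.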
# Clostridium perfringens [16] = test: Bactericidal activity against Clostridium perfringens isolated from intra-abdominal infection and pelvic inflammatory disease patients assessed as bacterial killing at MIC after 24 hrs by time kill analysis; assay type: functional; summary of the method: as §4
# Clostridioides difficile [17] = test: Bactericidal activity against Clostridium difficile isolated from intra-abdominal infection and pelvic inflammatory disease patients assessed as bacterial killing at MIC after 24 hrs by time kill analysis; assay type: functional; summary of the method: as §3
structure (smiles),measurement,setting,value
C[C@@H](O)[C@H]1C(=O)N2C(C(=O)O)=C(S[C@@H]3CN[C@H](C(=O)Nc4cccc(C(=O)O)c4)C3)[C@H](C)[C@H]12,MIC,[1],0.5 µg/mL
same,MIC50,[1],0.5 µg/mL
same,MIC90,[1],1 µg/mL
same,MIC,Prevotella intermedia,0.03 µg/mL
same,MIC,Finegoldia magna,0.03 µg/mL
same,MIC,Fusobacterium nucleatum [2],0.008 µg/mL
same,MIC,Clostridium perfringens [3],0.125 µg/mL
same,Activity,Bacteroides fragilis [4],99%
same,Activity,[5],99%
same,MIC50,Prevotella disiens,0.06 µg/mL
same,MIC90,Prevotella disiens,0.25 µg/mL
same,MIC50,Prevotella denticola,0.125 µg/mL
same,MIC90,Prevotella denticola,0.5 µg/mL
same,MIC50,Prevotella buccae,0.125 µg/mL
same,MIC90,Prevotella buccae,0.125 µg/mL
same,MIC,Porphyromonas levii,≤ 0.016 µg/mL
same,MIC,Fusobacterium varium,0.06 µg/mL
same,MIC50,Fusobacterium varium,0.06 µg/mL
same,MIC90,Fusobacterium varium,0.125 µg/mL
same,MIC50,Parvimonas micra,0.03 µg/mL
same,MIC90,Parvimonas micra,0.125 µg/mL
same,MIC50,[6],0.5 µg/mL
same,MIC90,[6],2 µg/mL
same,MIC,Anaerococcus prevotii,≤ 0.016 µg/mL
same,MIC,[7],≤ 0.016 µg/mL
same,MIC50,[7],≤ 0.016 µg/mL
same,MIC90,[7],0.06 µg/mL
same,MIC50,Clostridium perfringens [8],0.06 µg/mL
same,MIC90,Clostridium perfringens [8],0.125 µg/mL
same,MIC,Clostridioides difficile [9],4 µg/mL
same,MIC50,Clostridioides difficile [9],4 µg/mL
same,MIC90,Clostridioides difficile [9],8 µg/mL
same,MIC,[10],0.125 µg/mL
same,Activity,Clostridium perfringens [11],99%
same,Activity,Clostridioides difficile [12],inactive
same,Activity,Bacteroides fragilis [13],90%
same,Activity,[14],90%
same,Activity,Fusobacterium nucleatum [15],90%
same,Activity,Clostridium perfringens [16],90%
same,Activity,Clostridioides difficile [17],90%
C[C@@H](O)[C@H]1C(=O)N2C(C(=O)O)=C(S[C@@H]3CN[C@H](CNS(N)(=O)=O)C3)[C@H](C)[C@H]12 [DORIPENEM],MIC,[1],0.25 µg/mL
same,MIC50,[1],0.25 µg/mL
same,MIC90,[1],0.5 µg/mL
same,MIC,Prevotella intermedia,0.06 µg/mL
same,MIC,Finegoldia magna,0.06 µg/mL
same,MIC,Fusobacterium nucleatum [2],0.016 µg/mL
same,MIC,Clostridium perfringens [3],0.03 µg/mL
same,Activity,Bacteroides fragilis [4],99%
same,Activity,[5],99%
same,MIC50,Prevotella disiens,0.06 µg/mL
same,MIC90,Prevotella disiens,0.125 µg/mL
same,MIC50,Prevotella denticola,0.03 µg/mL
same,MIC90,Prevotella denticola,0.125 µg/mL
same,MIC,Prevotella buccae,0.06 µg/mL
same,MIC50,Prevotella buccae,0.06 µg/mL
same,MIC90,Prevotella buccae,0.125 µg/mL
same,MIC,Porphyromonas levii,0.03 µg/mL
same,MIC50,Fusobacterium varium,0.125 µg/mL
same,MIC90,Fusobacterium varium,0.125 µg/mL
same,MIC,Parvimonas micra,≤ 0.016 µg/mL
same,MIC50,Parvimonas micra,≤ 0.016 µg/mL
same,MIC90,Parvimonas micra,0.06 µg/mL
same,MIC50,[6],0.25 µg/mL
same,MIC90,[6],2 µg/mL
same,MIC,Anaerococcus prevotii,0.03 µg/mL
same,MIC,[7],≤ 0.016 µg/mL
same,MIC50,[7],≤ 0.016 µg/mL
same,MIC90,[7],0.03 µg/mL
same,MIC50,Clostridium perfringens [8],0.03 µg/mL
same,MIC90,Clostridium perfringens [8],0.03 µg/mL
same,MIC50,Clostridioides difficile [9],2 µg/mL
same,MIC90,Clostridioides difficile [9],4 µg/mL
same,MIC,[10],0.06 µg/mL
same,Activity,Clostridium perfringens [11],99%
same,Activity,Clostridioides difficile [12],inactive
same,Activity,Bacteroides fragilis [13],90%
same,Activity,[14],90%
same,Activity,Fusobacterium nucleatum [15],90%
same,Activity,Clostridium perfringens [16],90%
same,Activity,Clostridioides difficile [17],90%
C[C@@H](O)[C@H]1C(=O)N2C(C(=O)O)=C(SCCNC=N)C[C@H]12 [IMIPENEM ANHYDROUS],MIC,[1],0.25 µg/mL
same,MIC50,[1],0.25 µg/mL
same,MIC90,[1],0.5 µg/mL
same,MIC,Prevotella intermedia,0.03 µg/mL
same,MIC,Finegoldia magna,0.06 µg/mL
same,MIC,Fusobacterium nucleatum [2],0.016 µg/mL
same,MIC,Clostridium perfringens [3],0.06 µg/mL
same,Activity,Bacteroides fragilis [4],99%
same,Activity,[5],99%
same,MIC,Prevotella disiens,0.03 µg/mL
same,MIC50,Prevotella disiens,0.03 µg/mL
same,MIC90,Prevotella disiens,0.125 µg/mL
same,MIC50,Prevotella denticola,0.03 µg/mL
same,MIC90,Prevotella denticola,0.06 µg/mL
same,MIC,Prevotella buccae,0.03 µg/mL
same,MIC50,Prevotella buccae,0.03 µg/mL
same,MIC90,Prevotella buccae,0.03 µg/mL
same,MIC,Porphyromonas levii,≤ 0.016 µg/mL
same,MIC50,Fusobacterium varium,1 µg/mL
same,MIC90,Fusobacterium varium,1 µg/mL
same,MIC,Parvimonas micra,0.03 µg/mL
same,MIC50,Parvimonas micra,0.03 µg/mL
same,MIC90,Parvimonas micra,0.06 µg/mL
same,MIC,[6],0.06 µg/mL
same,MIC50,[6],0.06 µg/mL
same,MIC90,[6],1 µg/mL
same,MIC,Anaerococcus prevotii,≤ 0.016 µg/mL
same,MIC,[7],≤ 0.016 µg/mL
same,MIC50,[7],≤ 0.016 µg/mL
same,MIC90,[7],0.03 µg/mL
same,MIC50,Clostridium perfringens [8],0.06 µg/mL
same,MIC90,Clostridium perfringens [8],0.125 µg/mL
same,MIC50,Clostridioides difficile [9],8 µg/mL
same,MIC90,Clostridioides difficile [9],8 µg/mL
same,MIC,[10],0.25 µg/mL
same,Activity,Clostridium perfringens [11],99%
same,Activity,Clostridioides difficile [12],inactive
same,Activity,Bacteroides fragilis [13],90%
same,Activity,[14],90%
same,Activity,Fusobacterium nucleatum [15],90%
same,Activity,Clostridium perfringens [16],90%
same,Activity,Clostridioides difficile [17],90%
